Here are results for 1 compound from ChEMBL document CHEMBL5678815 (Clin Cancer Res, 2017).

In experiment [1] the target is RAC-beta serine/threonine-protein kinase (Homo sapiens) (UniProt P31751). Briefly: Inhibition of human AKT2 assessed as remaining activity at 1 uM by ATP-competition binding assay relative to control. In outline:
(§1)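 KINOMEscan ATP-site-dependent competition binding panel of 395 human kinases, with compound tested at 1 μM. Binding is reported as remaining signal relative to control.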

Experiment [2] concerns the target Calcium/calmodulin-dependent protein kinase type 1D (Homo sapiens) (UniProt Q8IU85). Briefly: Inhibition of human CAMK1D assessed as remaining activity at 1 uM by ATP-competition binding assay relative to control. The essentials:
as §1

The target in experiment [3] is Calcium/calmodulin-dependent protein kinase type II subunit alpha (Homo sapiens) (UniProt Q9UQM7). Description: Inhibition of human CAMK2A assessed as remaining activity at 1 uM by ATP-competition binding assay relative to control. In outline: as §1
Experiment [4] concerns the target Tyrosine-protein kinase CSK (Homo sapiens) (UniProt P41240). Description: Inhibition of human CSK assessed as remaining activity at 1 uM by ATP-competition binding assay relative to control. The essentials: as §1
The target of experiment [5] is Casein kinase I isoform gamma-2 (Homo sapiens) (UniProt P78368). Description: Inhibition of human CSNK1G2 assessed as remaining activity at 1 uM by ATP-competition binding assay relative to control. In outline: as §1
In experiment [6] the test system is eIF-2-alpha kinase GCN2 (Homo sapiens), Q9P2K8 [S808G]. Description: Inhibition of human GCN2 S808G mutant kinase domain 2 assessed as remaining activity at 1 uM by ATP-competition binding assay relative to control. The essentials:
(§2)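 Single-point profiling at 1μM in an ATP-site-dependent competition binding assay across a panel of 395 human kinases, including mutant forms. The read-out is kinase binding signal in the presence of test agent, expressed as inhibition relative to the control signal. This screen assessed noncovalent binding interactions.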

Experiment [7] concerns the target Maternal embryonic leucine zipper kinase (Homo sapiens) (UniProt Q14680). Briefly: Inhibition of human MELK assessed as remaining activity at 1 uM by ATP-competition binding assay relative to control. In outline:
as §2

Experiment [8] deals with Mast/stem cell growth factor receptor Kit (Homo sapiens), P10721 [V559D,T670I]. Briefly: Inhibition of human KIT V559D/T670I mutant assessed as remaining activity at 1 uM by ATP-competition binding assay relative to control. In outline:
as §2

Experiment [9] deals with Cyclin-dependent kinase 16 (Homo sapiens) (UniProt Q00536). Briefly: Inhibition of human PCTK1 assessed as remaining activity at 1 uM by ATP-competition binding assay relative to control. The essentials: as §2
In experiment [10] the target is Serine/threonine-protein kinase pim-2 (Homo sapiens) (UniProt Q9P1W9). Briefly: Inhibition of human PIM2 assessed as remaining activity at 1 uM by ATP-competition binding assay relative to control. In outline: (§3)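 Single-concentration (1 μM) screen in an ATP-site-dependent competition binding assay (KINOMEscan, outsourced) covering 395 human kinases, mutants included. Non-covalent binding was read as the remaining signal relative to the control signal.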

The target in experiment [11] is Dual specificity testis-specific protein kinase 1 (Homo sapiens) (UniProt Q15569). Description: Inhibition of human TESK1 assessed as remaining activity at 1 uM by ATP-competition binding assay relative to control. The essentials: as §3
Sequence of Dual specificity testis-specific protein kinase 1 (Homo sapiens) (Q15569 whole entry, looked up): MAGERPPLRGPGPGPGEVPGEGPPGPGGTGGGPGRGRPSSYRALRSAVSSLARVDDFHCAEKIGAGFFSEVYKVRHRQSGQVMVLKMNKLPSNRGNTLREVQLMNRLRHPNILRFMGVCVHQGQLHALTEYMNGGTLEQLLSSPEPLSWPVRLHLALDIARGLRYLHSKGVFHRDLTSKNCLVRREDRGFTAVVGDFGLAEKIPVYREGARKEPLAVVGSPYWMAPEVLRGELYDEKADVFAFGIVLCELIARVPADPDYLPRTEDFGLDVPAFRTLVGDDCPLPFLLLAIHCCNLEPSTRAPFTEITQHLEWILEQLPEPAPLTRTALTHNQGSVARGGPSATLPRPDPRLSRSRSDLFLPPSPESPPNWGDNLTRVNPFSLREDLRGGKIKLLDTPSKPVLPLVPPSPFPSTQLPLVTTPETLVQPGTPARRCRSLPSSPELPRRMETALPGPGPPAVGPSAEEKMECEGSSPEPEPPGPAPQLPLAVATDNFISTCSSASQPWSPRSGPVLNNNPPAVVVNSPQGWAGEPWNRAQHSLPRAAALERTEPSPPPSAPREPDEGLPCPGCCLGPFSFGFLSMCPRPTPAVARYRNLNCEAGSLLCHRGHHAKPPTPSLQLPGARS

Sequence of RAC-beta serine/threonine-protein kinase (Homo sapiens) (P31751 whole entry): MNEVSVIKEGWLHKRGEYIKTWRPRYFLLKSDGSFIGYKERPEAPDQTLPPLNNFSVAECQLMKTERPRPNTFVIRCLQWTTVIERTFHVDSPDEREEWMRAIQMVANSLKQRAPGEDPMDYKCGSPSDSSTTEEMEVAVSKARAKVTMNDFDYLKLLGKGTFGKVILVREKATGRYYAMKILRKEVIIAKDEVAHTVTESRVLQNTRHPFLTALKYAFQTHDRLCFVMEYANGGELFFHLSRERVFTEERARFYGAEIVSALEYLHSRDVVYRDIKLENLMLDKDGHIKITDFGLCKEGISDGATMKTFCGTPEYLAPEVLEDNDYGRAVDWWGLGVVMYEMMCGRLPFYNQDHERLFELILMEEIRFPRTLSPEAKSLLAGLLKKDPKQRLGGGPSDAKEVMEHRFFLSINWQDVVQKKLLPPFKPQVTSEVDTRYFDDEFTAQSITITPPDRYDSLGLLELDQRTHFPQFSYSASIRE
Sequence of Tyrosine-protein kinase CSK (Homo sapiens) (P41240 2-450 limits assumed): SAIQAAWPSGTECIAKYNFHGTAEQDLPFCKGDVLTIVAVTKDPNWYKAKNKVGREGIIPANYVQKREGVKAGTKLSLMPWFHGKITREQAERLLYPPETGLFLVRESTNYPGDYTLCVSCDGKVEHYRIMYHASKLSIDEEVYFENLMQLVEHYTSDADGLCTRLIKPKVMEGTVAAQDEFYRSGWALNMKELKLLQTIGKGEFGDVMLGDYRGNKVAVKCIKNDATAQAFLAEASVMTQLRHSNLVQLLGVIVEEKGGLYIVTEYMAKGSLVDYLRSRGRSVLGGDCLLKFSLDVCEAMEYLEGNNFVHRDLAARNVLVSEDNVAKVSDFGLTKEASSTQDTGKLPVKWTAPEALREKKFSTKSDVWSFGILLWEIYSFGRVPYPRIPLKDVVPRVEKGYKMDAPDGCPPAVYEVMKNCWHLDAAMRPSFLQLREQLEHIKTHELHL
Sequence of eIF-2-alpha kinase GCN2 (Homo sapiens), Q9P2K8 [S808G] (Q9P2K8 whole entry S808G, the tested form may be a part): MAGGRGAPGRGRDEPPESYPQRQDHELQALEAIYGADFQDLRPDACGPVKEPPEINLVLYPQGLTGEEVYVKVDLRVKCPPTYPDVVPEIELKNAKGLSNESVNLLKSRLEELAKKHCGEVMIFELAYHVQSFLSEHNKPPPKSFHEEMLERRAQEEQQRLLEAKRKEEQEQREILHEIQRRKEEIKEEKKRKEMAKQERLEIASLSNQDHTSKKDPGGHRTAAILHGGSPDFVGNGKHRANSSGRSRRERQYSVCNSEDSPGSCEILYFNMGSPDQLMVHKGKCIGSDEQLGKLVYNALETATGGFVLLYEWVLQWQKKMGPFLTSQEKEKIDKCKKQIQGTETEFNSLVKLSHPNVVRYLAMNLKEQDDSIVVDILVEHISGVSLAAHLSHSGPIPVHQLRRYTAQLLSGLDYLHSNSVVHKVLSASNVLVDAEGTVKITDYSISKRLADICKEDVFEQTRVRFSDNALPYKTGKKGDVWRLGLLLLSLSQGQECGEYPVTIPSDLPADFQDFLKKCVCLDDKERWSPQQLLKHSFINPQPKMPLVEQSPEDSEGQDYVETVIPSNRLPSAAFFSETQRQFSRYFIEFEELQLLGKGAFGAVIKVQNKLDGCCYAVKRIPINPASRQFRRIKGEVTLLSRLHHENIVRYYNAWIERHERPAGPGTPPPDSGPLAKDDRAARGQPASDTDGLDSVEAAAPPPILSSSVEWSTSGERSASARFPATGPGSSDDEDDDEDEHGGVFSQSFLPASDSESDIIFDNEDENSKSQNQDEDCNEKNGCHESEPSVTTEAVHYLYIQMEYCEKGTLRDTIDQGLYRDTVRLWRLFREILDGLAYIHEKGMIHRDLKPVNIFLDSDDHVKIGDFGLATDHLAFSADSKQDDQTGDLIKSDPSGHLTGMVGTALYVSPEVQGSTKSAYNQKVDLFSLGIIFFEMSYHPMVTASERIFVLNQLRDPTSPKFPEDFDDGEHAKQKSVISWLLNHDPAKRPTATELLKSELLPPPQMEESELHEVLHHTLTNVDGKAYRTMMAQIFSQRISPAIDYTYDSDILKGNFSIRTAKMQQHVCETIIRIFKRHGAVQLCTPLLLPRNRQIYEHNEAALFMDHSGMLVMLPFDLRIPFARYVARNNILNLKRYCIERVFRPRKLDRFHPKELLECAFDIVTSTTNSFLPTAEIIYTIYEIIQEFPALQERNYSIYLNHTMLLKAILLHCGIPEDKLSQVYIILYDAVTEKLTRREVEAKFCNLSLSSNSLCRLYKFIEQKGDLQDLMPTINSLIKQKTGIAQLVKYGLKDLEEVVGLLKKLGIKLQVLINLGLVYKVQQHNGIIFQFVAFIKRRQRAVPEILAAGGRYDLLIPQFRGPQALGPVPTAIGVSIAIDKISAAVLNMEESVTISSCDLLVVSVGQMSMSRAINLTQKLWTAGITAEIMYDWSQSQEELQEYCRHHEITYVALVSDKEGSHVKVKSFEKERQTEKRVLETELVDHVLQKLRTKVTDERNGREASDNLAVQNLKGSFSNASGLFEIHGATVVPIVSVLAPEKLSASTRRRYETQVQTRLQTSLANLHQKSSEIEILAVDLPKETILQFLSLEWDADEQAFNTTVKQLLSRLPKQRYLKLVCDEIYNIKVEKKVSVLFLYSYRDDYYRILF
Sequence of Calcium/calmodulin-dependent protein kinase type II subunit alpha (Homo sapiens) (Q9UQM7 whole entry): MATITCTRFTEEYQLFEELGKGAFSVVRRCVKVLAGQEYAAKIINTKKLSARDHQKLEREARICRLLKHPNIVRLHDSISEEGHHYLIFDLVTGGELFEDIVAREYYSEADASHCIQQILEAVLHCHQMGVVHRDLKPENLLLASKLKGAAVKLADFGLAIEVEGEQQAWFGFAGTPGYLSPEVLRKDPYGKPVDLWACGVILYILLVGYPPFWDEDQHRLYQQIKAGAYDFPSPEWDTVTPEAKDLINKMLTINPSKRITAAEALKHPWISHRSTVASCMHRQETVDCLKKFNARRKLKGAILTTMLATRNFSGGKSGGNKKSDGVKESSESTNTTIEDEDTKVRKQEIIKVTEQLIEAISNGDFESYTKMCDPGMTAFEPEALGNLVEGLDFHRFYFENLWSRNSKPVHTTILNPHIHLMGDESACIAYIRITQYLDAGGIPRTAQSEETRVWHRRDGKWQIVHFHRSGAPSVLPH
Sequence of Casein kinase I isoform gamma-2 (Homo sapiens) (P78368 whole entry, looked up, the tested form may be a part, canonical isoform): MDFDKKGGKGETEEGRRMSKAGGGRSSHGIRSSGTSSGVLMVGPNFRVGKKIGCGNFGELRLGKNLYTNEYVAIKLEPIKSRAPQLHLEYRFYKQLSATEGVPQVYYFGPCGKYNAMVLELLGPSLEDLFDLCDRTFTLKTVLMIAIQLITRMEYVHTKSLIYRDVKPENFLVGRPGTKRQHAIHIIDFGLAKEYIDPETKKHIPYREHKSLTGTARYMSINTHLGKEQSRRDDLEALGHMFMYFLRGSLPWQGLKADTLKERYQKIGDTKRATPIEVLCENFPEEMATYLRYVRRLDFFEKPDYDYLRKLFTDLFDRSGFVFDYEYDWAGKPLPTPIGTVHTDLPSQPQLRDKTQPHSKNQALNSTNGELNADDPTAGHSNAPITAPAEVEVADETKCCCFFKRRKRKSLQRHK
Sequence of Cyclin-dependent kinase 16 (Homo sapiens) (Q00536 whole entry): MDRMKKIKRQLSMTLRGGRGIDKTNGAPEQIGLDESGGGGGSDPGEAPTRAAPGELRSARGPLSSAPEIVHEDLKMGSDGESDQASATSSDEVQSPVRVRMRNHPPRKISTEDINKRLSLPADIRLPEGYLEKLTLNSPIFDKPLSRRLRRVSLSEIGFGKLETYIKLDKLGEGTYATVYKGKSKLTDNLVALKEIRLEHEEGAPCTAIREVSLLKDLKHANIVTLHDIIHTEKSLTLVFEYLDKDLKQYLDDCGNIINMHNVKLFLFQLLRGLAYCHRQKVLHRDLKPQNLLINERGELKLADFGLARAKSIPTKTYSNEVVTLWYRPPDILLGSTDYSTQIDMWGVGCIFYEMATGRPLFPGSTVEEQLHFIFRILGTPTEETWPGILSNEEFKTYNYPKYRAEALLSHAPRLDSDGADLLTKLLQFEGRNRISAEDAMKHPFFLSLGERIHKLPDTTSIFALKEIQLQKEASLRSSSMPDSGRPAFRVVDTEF
Sequence of Serine/threonine-protein kinase pim-2 (Homo sapiens) (Q9P1W9 whole entry, looked up): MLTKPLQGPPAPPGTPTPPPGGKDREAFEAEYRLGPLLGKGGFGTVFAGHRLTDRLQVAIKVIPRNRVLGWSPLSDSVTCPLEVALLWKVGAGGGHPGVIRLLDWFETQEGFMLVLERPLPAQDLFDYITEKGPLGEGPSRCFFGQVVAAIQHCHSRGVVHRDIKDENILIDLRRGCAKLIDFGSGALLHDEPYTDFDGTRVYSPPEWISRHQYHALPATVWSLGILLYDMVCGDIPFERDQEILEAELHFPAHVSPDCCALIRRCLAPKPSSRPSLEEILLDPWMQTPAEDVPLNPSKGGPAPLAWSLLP

Take `CC#CC(=O)N1CCC[C@H]1c1nc(-c2ccc(C(=O)Nc3ccccn3)cc2)c2c(N)nccn12` [ACALABRUTINIB]: the Activity in experiment [1] was 100%; in experiment [2], 98%; in experiment [3] it was 90%; in [4], 86%; in experiment [5] it was 82%; in experiment [6] it was 90%. Further, the Activity in experiment [7] turned out to be 76%; in experiment [8], 55%; in experiment [9], 100%; in experiment [10] it was 79%; in experiment [11] it was 83%.
